Screens (PubChem)
ANO1 activ: activators or potentiators of mouse TMEM16A chloride channel; Q8BHY3; HEK293 TMEM16A/YFP-H148Q/I152L, iodide quench fluorescence; stronger effect = lower value; B-score at 10 µM; hit rate 0.3% among 340,000;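 active means fluorescence-ratio B-score plate-corrected deviation score at least 3 library SD below zero, with starting fluorescence score within 5 deviations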;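 further: channel opened by trigger with iodide after compound preincubation; score built on the fluorescence ratio of max minus min over baseline; more negative score means more quench and so TMEM16A activation or potentiation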
Target sequence (Q8BHY3 whole entry, looked up): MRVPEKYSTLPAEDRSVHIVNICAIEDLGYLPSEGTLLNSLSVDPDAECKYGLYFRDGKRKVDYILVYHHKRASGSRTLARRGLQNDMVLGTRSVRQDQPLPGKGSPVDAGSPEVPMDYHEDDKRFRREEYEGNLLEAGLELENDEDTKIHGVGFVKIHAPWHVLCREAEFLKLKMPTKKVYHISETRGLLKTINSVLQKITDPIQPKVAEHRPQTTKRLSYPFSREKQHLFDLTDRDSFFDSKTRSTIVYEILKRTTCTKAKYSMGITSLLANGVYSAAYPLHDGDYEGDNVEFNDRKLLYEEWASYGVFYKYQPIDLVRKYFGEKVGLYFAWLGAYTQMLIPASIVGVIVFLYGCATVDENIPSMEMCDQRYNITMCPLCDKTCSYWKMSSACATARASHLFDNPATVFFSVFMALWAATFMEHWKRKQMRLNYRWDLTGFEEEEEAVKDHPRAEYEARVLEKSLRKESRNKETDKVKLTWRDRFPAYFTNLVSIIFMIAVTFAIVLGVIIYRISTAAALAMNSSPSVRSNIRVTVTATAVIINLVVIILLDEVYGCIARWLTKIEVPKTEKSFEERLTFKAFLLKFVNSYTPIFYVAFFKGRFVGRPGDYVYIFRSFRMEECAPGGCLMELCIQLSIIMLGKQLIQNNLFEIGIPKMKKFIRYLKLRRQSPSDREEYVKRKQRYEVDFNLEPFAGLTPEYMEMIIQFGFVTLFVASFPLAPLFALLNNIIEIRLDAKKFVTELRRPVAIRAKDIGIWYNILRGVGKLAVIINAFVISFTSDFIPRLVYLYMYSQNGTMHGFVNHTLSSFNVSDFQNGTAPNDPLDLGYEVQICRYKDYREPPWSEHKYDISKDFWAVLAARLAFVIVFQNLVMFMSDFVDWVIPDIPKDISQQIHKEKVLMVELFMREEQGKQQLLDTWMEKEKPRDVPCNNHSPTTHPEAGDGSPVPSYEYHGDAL
Hep lipid drop: modulators of hepatic lipid droplet formation; AML12 mouse hepatocytes, oleate lipid droplets, BODIPY imaging; inhibition, % at 6.5 µM; hit rate 0.4% among 240,000; AID 1656;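 active means lipid droplet intensity inhibited by at least 50%, with more than 500 cells counted; inconclusive means wells with under 300 cells, treated as cytotoxic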
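Assay system: AML12 mouse liver cells | Compound: 6.5 µM single-point dosing | Schedule: Overnight exposure | Technique: Fluorescence imaging, 20x objective, two fields per well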
CHOP UPR activ: apoptotic UPR (CHOP) activation | hit rate 0.34% among 330,000 | activation, % at 10 µM | CHO-CHOP luciferase reporter, luminescence; percent of tunicamycin response over DMSO baseline;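 active means at 10 µM dose, activation of 40% or more, normalized to positive control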;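 further: 100% = tunicamycin at 10 µg/mL and 0% = DMSO alone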
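System: CHO-CHOP luciferase reporter cell line; amount: 500 cells/well; buffer or medium: F12 medium containing 10% fetal bovine serum; incubation: 6 h compound exposure at 37 °C after overnight seeding; measured by: luciferase luminescence after 10 min with Steady-Glo reagent; evaluation: % reporter activation, DMSO baseline versus tunicamycin full activation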
TMEM16A inh: inhibitors of mouse TMEM16A calcium-activated chloride channel | Q8BHY3 | HEK293 TMEM16A/YFP iodide influx fluorescence, ionomycin | hit rate 1.2% among 310,000 | normalized B-score (activity score, 25-100; higher = stronger inhibition) at 10 µM;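 active means ratio plate-corrected score three or more library SD toward inhibition, starting fluorescence score within five deviations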;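 further: score derived from kinetic fluorescence span divided by baseline fluorescence per well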
CHOP inh: CHOP inhibition in unfolded protein response; AID 2732; inhibition, % at 10 µM; CHO-K1 CHOP-promoter luciferase, tunicamycin-induced, 15-18 h; hit rate 3.8% among 220,000;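 active means compounds that reduced the stress-induced luciferase reporter signal by more than about 70% of percent inhibition, limit read from the data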;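 further: 0% = tunicamycin plus vehicle and 100% = wells without tunicamycin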
XBP1 UPR activ: activators of adaptive arm of unfolded protein response (XBP1); CHO-XBP1 luciferase reporter, IRE1-XBP1 UPR activation, luminescence; percent of tunicamycin response, DMSO as zero; activation, % at 20 µM; hit rate 0.33% among 330,000;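 active means versus positive control, 20 µM dose yields 30% or more activation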;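 further: 100% = tunicamycin at 10 µg/mL and 0% = DMSO only wells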
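Material: CHO cell line with stable XBP1 luciferase reporter; buffer or medium: F12 medium containing 10% fetal bovine serum; compound: single point, 20 µM final compound, 1% DMSO; incubation: 6 h treatment, 37 °C; measured by: glow luminescence from Steady-Glo reagent; evaluation: activation, % of tunicamycin; control set: tunicamycin high, DMSO low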
CHOP UPR conf: apoptotic UPR (CHOP) activation, confirmed; shares compounds with CHOP UPR activ; CHO-CHOP cells, CHOP-luciferase reporter luminescence; percent of tunicamycin response, DMSO as zero; activation, % at 10 µM; hit rate 64% among 1,000; in the data active means activation above about 33%;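 further: 0% = DMSO wells and 100% = tunicamycin 10 µg/mL wells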
The depositor's hits bear a star; i = inactive; u = inconclusive; x = not tested or not shown. Sampled rows, rich in hits. Any-hit rate of the full collection: about 4.2%.

SMILES	ANO1 activ	Hep lipid drop	CHOP UPR activ	TMEM16A inh	CHOP inh	XBP1 UPR activ	CHOP UPR conf
CC(=O)N/C(=N\c1nc(C)cc(C)n1)Nc1ccc(Cl)cc1Cl	i	-1	49*	i	x	-3	0
Cc1cccc(Nc2nc(-c3ccccn3)cs2)n1	i	-14	83*	i	-64	26	35*
CCCCSc1nnc(-c2ccccc2NC(C)=O)c(=O)[nH]1	i	3	-1	i	-3	4	x
O=C(CCCCl)Nc1c2c(nn1-c1ccccc1)CSC2	i	-2	-1	i	x	3	x
COc1ccc(NS(=O)(=O)c2ccc3ccccc3c2)c2ncccc12	i	-6	137*	i	x	3	418*
COCc1c(C(=O)N/N=C/c2ccncc2)nnn1-c1nonc1N	i	-5	0	i	x	1	x
O=S1(=O)Nc2c(ccc3cccnc23)-c2ccccc21	i	x	346*	i	x	1	425*
Fc1cccc(F)c1/C=C/c1ccc2ccccc2n1	i	-34	3	i	46	-5	x
CCCCOc1ccc(NC(=S)Nc2cc(C)nc(SCCCC)n2)cc1	i	-6	2	i	62	0	x
c1ccc(Oc2nc(-c3ccccn3)nc3ccccc23)cc1	i	-7	41*	i	-32	15	9
CCN(CC)c1ccc(C(=O)OCc2cc(=O)oc3cc(O)ccc23)cc1	i	x	54*	i	51	78*	22
CC(Cc1ccc(O)c(O)c1)C(C)Cc1ccc(O)c(O)c1 (stereo not given)	x	x	83*	100*	x	-2	23
Cc1ccc2ccccc2c1NC(=O)c1ccco1	i	3	-1	i	x	-2	x
COc1ccc(Oc2nc(-c3ccccn3)nc3ccccc23)cc1	i	1	52*	i	8	25	14
Cc1ccc2cccc(NS(=O)(=O)c3ccccc3)c2n1	x	-23	446*	i	x	0	94*
COc1ccc(CCOC(=O)c2ccc(NC(=O)CC#N)cc2)cc1	i	2	0	i	x	-2	x
COc1cc2nc(=S)n3[nH]c(CCn4nc(C)cc4C)nc3c2cc1OC	i	-2	132*	i	-133	16	98*
C[C@@H]1CN([C@H](C)CO)C(=O)c2cc(NC(=O)Nc3ccc(C(F)(F)F)cc3)ccc2O[C@H]1CN(C)Cc1ccc(Cl)c(Cl)c1	x	x	184*	x	x	19	60*
COC(=O)C1=C(C)N(c2ccc(C)c(C)c2)/C(=C/c2ccco2)C1=O	i	-6	68*	i	0	14	47*
Cc1ccc(Sc2nc3ccc(C)cn3c(=O)c2/C=N/O)cc1	i	0	52*	i	45	10	0
Cc1ccc(S(=O)(=O)Nc2cccc3cccnc23)c([N+](=O)[O-])c1	i	-22	404*	i	x	-4	743*
Cn1c(/C=C/c2ccc([N+](=O)[O-])o2)nc2ccccc2c1=O	i	x	127*	i	x	6	75*
N#C/C(=C/c1ccc(O)c(O)c1)C(=O)NCc1ccc(Cl)cc1	i	2	103*	i	x	12	22
CC1=CC(=O)C=C(C)C1=NOC(=O)c1cccc([N+](=O)[O-])c1	i	16	46*	i	-69	1	5
CCOC(=O)c1cc(-c2ccccc2)sc1NC(=O)CN1C(=O)c2ccccc2C1=O	i	x	0	i	x	-7	x
SMILES	ANO1 activ	Hep lipid drop	CHOP UPR activ	TMEM16A inh	CHOP inh	XBP1 UPR activ	CHOP UPR conf
O=C(Cn1nnc(-c2ccccc2)n1)OCc1csc(-c2ccccc2)n1	i	x	2	i	44	-1	x
Cc1nn(-c2ccccc2)c(C)c1NC(=O)COc1ccc2ccccc2c1	i	x	-2	i	-41	1	x
Cc1ccc(S(=O)(=O)N2CCN(c3ccnc4cc(Cl)ccc34)CC2)cc1C	i	-5	-2	i	34	-3	x
COC(=O)Cn1c(=NC(=O)c2ccc([N+](=O)[O-])s2)sc2cc(Br)ccc21	x	4	50*	i	45	11	24
S=c1[nH]nc(-c2cc(-c3ccccc3)n[nH]2)n1/N=C/C(Br)=C/c1ccccc1	i	7	109*	i	-14	12	130*
CC1CCC/C=C/C(=O)c2c(O)cc(O)cc2CC(=O)O1 (stereo not given)	i	-2	55*	i	44	-6	91*
COc1ccc(S(=O)(=O)N2CCN(C/C=C/c3ccccc3)CC2)cc1F	i	11	0	i	x	0	x
CCO[C@@H]1OC(C(=O)N2CCN(C)CC2)=C[C@H](C(C)(C)C)[C@H]1CCCO	x	-2	0	i	4	5	x
CCCCn1c(SCC(=O)c2c(N)n(C3CC3)c(=O)[nH]c2=O)nc2cc(S(N)(=O)=O)ccc21	i	x	2	x	x	-2	x
O=C(Nc1nc(-c2ccccn2)cs1)c1ccc(Cl)s1	i	x	90*	i	x	11	126*
N#CCCN(C(=O)COC(=O)CNS(=O)(=O)c1ccc2ccccc2c1)c1ccccc1	i	x	-3	x	x	-1	x
COc1ccc(NC(=O)CS(=O)CC(=O)Nc2ccc(NC(C)=O)cc2)cc1 (stereo not given)	i	-18	0	i	x	2	x
CCOC(=O)C1CCN(c2nc(-c3ccccc3)nc3c2oc2ccccc23)CC1	i	5	-2	i	-8	2	x
COc1ccccc1-c1cc(C(F)(F)F)nc(S(=O)(=O)CCCC(=O)N2CCCCC2C)n1 (stereo not given)	i	x	279*	i	x	6	192*
COc1ccc(CCN2C(=O)CS/C2=N\NC(=O)c2ccc(C(C)(C)C)cc2)cc1OC	i	-1	0	i	8	0	x
Cc1ccc(S(=O)(=O)N/N=C\c2ccc(Cl)c([N+](=O)[O-])c2)cc1	i	-5	2	i	54	-1	x
O=C1c2cccc3c([N+](=O)[O-])ccc(c23)C(=O)N1CCc1ccccn1	i	-5	58*	i	-51	9	24
O=C1/C(=C/c2ccc(N3CCOCC3)o2)SC(=Nc2ccccc2)N1CCc1c[nH]c2ccccc12	i	x	110*	i	-20	-10	36*
O=C(O)C/C(=C\c1cccc(NC(=O)c2ccccc2Cl)c1)c1nc2ccccc2s1	i	-10	2	i	-4	-1	x
Cc1ccc(C(=O)Oc2ccc(Cl)c3cccnc23)cc1[N+](=O)[O-]	i	x	81*	i	-5	22	65*
CCOC(=O)c1cnc2ccc(OCC)cc2c1N(C)Cc1ccccc1	i	-6	0	i	54	-1	x
CC1(C)Cc2c(c(N3CCOCC3)nc3sc(C(=O)Nc4cccc(Cl)c4)c(N)c23)CO1	i	-6	88*	i	x	7	0
